# This excerpt belongs to a sample that is enriched for hits.
# T cruzi repl: inhibitors of intracellular T. cruzi growth, primary screen, luminescence, NIH3T3 host cells | T. cruzi beta-gal in NIH3T3, 90 h | inhibition, % (no concentration beside the values) | actives 1.4% (n = 300,000) | AID 1885, 2009;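 active means mean inhibition across valid replicates above about 55%, limit read from the data; inconclusive means mean below that limit but half or more replicates reach it; inactive means mean below it, under half of replicates reach it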;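 further: signal also drops with host cell toxicity which is not excluded here; 0% = plate median of DMSO wells and 100% = zero luminescence signal; higher percent means less beta-gal luminescence so fewer parasites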
#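 Assay system: NIH/3T3 host cells with β-galactosidase reporter T. cruzi; input: 5,000 host fibroblasts per well; compound: single 50 nL compound addition per well in DMSO; timing: ≥90 h infection period, 3 h prior cell attachment; measured by: GalScreen β-gal luminescence, detergent lysis, 60 min; evaluation: percent inhibition of parasite-derived β-gal signal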
# Lmaj promast: Leishmania major promastigote growth inhibition, primary screen; Leishmania major promastigotes, resazurin fluorescence viability; inhibition, % at 10 µM; actives 9% (n = 200,000); AID 1063, 2008; in the data active means inhibition above about 50%;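 further: promastigotes grown with compound for 44 hours at 28 °C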
# MPTP block: mitochondrial permeability transition pore inhibitors, primary screen, biochemical, isolated mouse mitochondria, absorbance. inhibition, % at 10 µM. actives 1.4% (n = 360,000). Ca2+ swelling absorbance, 30 min;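 active means inhibition of 50% or more, scaled per plate between neutral and stimulator controls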;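 further: 0% = DMSO wells given calcium and 100% = 1 mM EGTA wells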
# Redox H2O2 prof: compounds producing H2O2 with reducing agent – biochemical, NIH compound library profiling, artefact control for MLSCN library redox annotation, primary screen; DTT-dependent redox cycling H2O2, phenol red/HRP absorbance; 100% = 100 µM peroxide control, 0% = buffer; activation, % at 10 µM; actives 0.03% (n = 200,000); AID 878, 2007;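 active means activation of at least 50% relative to the plate's high and low controls in the primary single-dose screen; inactive means activation below 50%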;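 further: compound incubated with DTT at 0.8 mM final as the reducing agent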
# Hep lipid drop: inhibitors of hepatocyte lipid droplet formation, primary screen, imaging, high-throughput imaging, BODIPY stain | actives 0.4% (n = 240,000) | AID 1656, 2009 | AML12 mouse hepatocytes, oleate lipid droplets | inhibition, % at 6.5 µM;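 active means lipid droplet intensity inhibited by at least 50%, with more than 500 cells counted; inconclusive means wells with under 300 cells, treated as cytotoxic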
#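 Test system: AML12 hepatocytes (mouse); reagent: oleate loading, 100 µM; dosing: one dose, 6.5 µM compound; incubation: overnight exposure; signal: fluorescence imaging, 20x objective, two fields per well; read-out basis: % inhibition of corrected integrated BODIPY droplet signal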
# Numbers without * were called inactive; u = inconclusive; x = no result shown.
SMILES,T cruzi repl,Lmaj promast,MPTP block,Redox H2O2 prof,Hep lipid drop
COc1ccc(CNC(=O)c2ccccc2NC(=O)C2=CSCCO2)c(OC)c1,-5,x,-1,x,-16
CCC(=O)OCC(=O)N=c1sccn1Cc1ccccc1Cl,-1,x,1,x,-5
Cc1ccc(S(=O)(=O)N(C)C)cc1NS(=O)(=O)c1ccc(Cl)s1,-9,69*,1,0,-9
CCOC(=O)c1ccccc1NC(=O)CN1C(=O)NC(C)(CCc2ccccc2)C1=O (stereo unspecified),4,x,-1,x,x
COc1ccc(NC(=O)CC2(Cc3ccccc3)CCOC(C)(C)C2)cc1 (stereo unspecified),-16,55*,0,0,-6
Fc1cccc(CN2CCN(Cc3nc(-c4cnccn4)no3)CC2)c1,-9,-2,1,-2,12
O=[N+]([O-])c1ccc(/C=N/Nc2nc(N3CCCCCC3)nc(N3CCCCCC3)n2)o1,76*,100*,1,2,4
O=C(Cc1ccc([N+](=O)[O-])cc1)c1ccccc1,x,x,-2,x,x
COc1ccccc1NS(=O)(=O)c1cccc(NC(=O)c2cncc(Br)c2)c1,x,x,1,x,x
O=S(=O)(NC1CCCCC1Oc1ccccc1)c1ccc(Cl)cc1 (stereo unspecified),16,75*,16,-1,-11
COc1ccc(/C=C/C(=O)c2ccc3ccccc3c2O)cc1CN1CCOCC1,17,34,0,-1,-22
C=CCN(CC=C)C(=O)c1ccc(OC2CCN(S(=O)(=O)N(C)C)CC2)cc1,1,-3,4,0,4
COc1ccc(Cl)cc1NC(=S)NC1CCCC1,-29,x,0,x,-15
CCc1ccc2[nH]c(=O)c(C(c3nnnn3Cc3ccccc3)N3CCOCC3)cc2c1 (stereo unspecified),2,96*,2,0,x
CC(Sc1nc(-c2ccccc2)cc(C(F)(F)F)n1)C(=O)Nc1sc2c(c1C(N)=O)CCC2 (stereo unspecified),5,48,2,0,-2
CC1=NN(c2ccc(C)c(C)c2)C(=O)/C1=C/c1ccc2c(c1)n(C)c(=O)n2C,-11,97*,1,1,-2
N#Cc1ccc(NC(=O)COC(=O)CSc2nnc(-c3ccc(Cl)cc3)o2)cc1,-4,-1,1,0,13
Cc1ccc(-n2c(-c3ccccc3)c[n+]3c2CCc2ccccc2-3)c(C)c1,x,101*,1,0,-25
O=C(NCc1ccccn1)c1cc(Cl)ccc1OCc1ccccc1,1,x,1,x,-17
CC(=O)c1cc(CN2CCC(C(=O)Nc3ccc(-n4nc(C)cc4C)cc3)CC2)cs1,8,x,0,x,-40
O=C(COC(=O)c1ccc([N+](=O)[O-])s1)Nc1ccccc1,11,38,2,2,13
Cc1ccc2[nH]c3c(N4CCCCCC4)ncnc3c2c1,38,60*,x,0,-57
CCN=c1scc(-c2ccc3c(c2)NC(=O)CO3)n1N=C1CCCC1,-11,0,35,1,x
Cc1nc2ccc(NC(=O)c3cc([N+](=O)[O-])cc([N+](=O)[O-])c3Cl)cc2s1,x,-3,7,2,-16
Cc1c(Br)c([N+](=O)[O-])nn1CCCC(=O)N1CCN(c2ccccc2)CC1,15,70*,-4,0,10
SMILES,T cruzi repl,Lmaj promast,MPTP block,Redox H2O2 prof,Hep lipid drop
O=C(NC1CCCCC1)C(c1ccncc1)N(Cc1ccc2c(c1)OCO2)C(=O)c1cnsn1 (stereo unspecified),-12,-1,4,1,-3
Cc1c(NC(=O)C(C)OC(=O)COc2ccc(C#N)cc2)c(=O)n(-c2ccccc2)n1C (stereo unspecified),-2,x,-2,x,x
CCOC(=O)c1ccc(NC(=S)N2CCSC2c2ccc(OC)cc2)cc1 (stereo unspecified),-9,8,23,0,-16
Cc1cc(C)n(-c2ccc3cccc(NS(C)(=O)=O)c3n2)n1,60*,46,0,0,x
COc1ccc(-c2cc(=O)[nH][nH]2)cc1OC,-14,84*,-1,0,0
NC(=S)Nc1cccc2cccnc12,0,89*,-2,2,x
COc1ccc(C(=O)N/N=C(\C)c2ccccn2)cc1OC,18,x,6,x,-87
O=C(CNS(=O)(=O)c1ccc([N+](=O)[O-])cc1)N/N=C/c1ccc(O)cc1O,-27,x,0,x,1
COC(=O)Cc1c[nH]c2cccc(OCC(O)CN(Cc3ccc([N+](=O)[O-])cc3)C(C)(C)C)c12 (stereo unspecified),65*,39,25,2,x
CC(=O)/C=C1\N(C)c2ccc(C)cc2C1(C)C,66*,91*,0,0,-14
COc1ccc(NC(C)C(=O)N/N=C/c2ccc([N+](=O)[O-])s2)cc1 (stereo unspecified),65*,100*,-1,-1,-7
O=C(c1ccc2ncsc2c1)N1CCN(c2ccccc2Cl)CC1,-7,38,-1,0,5
O=S(=O)(C/C(=C/CO)S(=O)(=O)c1ccccc1)c1ccccc1,62*,55*,-1,1,x
Cc1ccc(NC(=O)CN(C)C(=O)c2nn(C)c(=O)c3ccccc23)cc1,-18,x,2,x,2
CCCN(CCC)CC(O)Cn1cc(/C=C/C(=O)c2ccccc2)c2ccccc21 (stereo unspecified),41,69*,3,0,12
COC(=O)C1=CN(Cc2cccs2)C=C(C(=O)OC)C1c1ccc(OC)cc1OC,26,98*,-1,0,4
COc1ccc(N2CCN(C(=S)NCCc3ccccc3)CC2)cc1,-16,-8,2,-4,x
CCOC(=O)/C(=N/Nc1ccccc1)c1csc(Nc2ccccc2)n1,62*,8,12,0,18
COc1ccc(N2CCN(C(=O)CNC(=O)c3cccc(Br)c3)CC2)cc1,2,x,-1,x,4
CCCOc1ccc(CN(CCC#N)C(=S)NC(=O)c2ccccc2)cc1,4,85*,1,0,7
O=C(NCc1cccnc1)/C(=C/c1ccc(-c2ccc(Cl)cc2)o1)S(=O)(=O)c1ccccc1,49,101*,-2,-1,x
NC(=S)N1CCCc2ccccc21,-33,x,-1,x,-3
Cc1cc(C)cc(-n2c(C)cc(C(=S)N3CCOCC3)c2C)c1,15,55*,-17,0,0
COc1cc(-c2nnc(SCc3c(F)cccc3Cl)o2)cc(OC)c1OC,3,82*,-7,2,-25
Cc1cc(SCC(=O)N/N=C/c2ccc(O)c(O)c2)nc2ccccc12,-8,x,1,x,5
CC1Cc2ccccc2N1CC(=O)NC(=O)NC1CCCC1 (stereo unspecified),x,98*,0,-2,0
Cc1ccc2nc3c(c(N)c2c1)CCN3C,28,x,0,x,-13
O=C(NN1C(=O)c2ccccc2NC1c1ccc([N+](=O)[O-])o1)c1ccccc1 (stereo unspecified),42,86*,0,0,-15
C(=N\Nc1nc2ccccc2[nH]1)/c1ccc2c(c1)OCO2,29,96*,-3,-1,10
